Data: ChEMBL document CHEMBL1938297, “Synthesis, radiofluorination and pharmacological evaluation of a fluoromethyl spirocyclic PET tracer for central σ1 receptors and comparison with fluoroalkyl homologs” (Bioorg Med Chem, 2012)

What was measured:
Femur [1] = assay: Biodistribution in CD1 mouse flushed femur at 300 kBq, iv after 60 mins by gamma counting; type: ADME, organism-based; conditions: in vivo, 1 h
In short: (§1)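 Female CD-1 mice received [18F]1 (300 kBq) i.v.; 3–6 animals per time point anesthetized at 5, 30, 60 or 120 min p.i., blood and urine collected, animals euthanized by cervical dislocation, organs dissected and weighed. Radioactivity counted in a calibrated gamma counter; % ID/g = tissue counts / initial dose counts / tissue weight; means with SD.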

Brain [2] = assay: Drug metabolism in CD1 mouse brain homogenates assessed as radiometabolites at 191 MBq, iv after 60 mins by radio-HPLC/TLC analysis; type: ADME, organism-based; conditions: in vivo, 1 h
In short: (§2)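 Female CD-1 mice were injected with the radiotracer via the tail vein and killed at 30 or 60 min p.i. Whole brains (n = 2 per time) were homogenised in 50 mM TRIS–HCl pH 7.4 at 4 °C and extracted twice with ice-cold acetonitrile. Concentrated extracts were analysed by radio-HPLC and radio-TLC to give % parent versus radiometabolites.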

Cerebellum [3] = assay: Biodistribution in CD1 mouse cerebellum at 300 kBq, iv after 30 mins by gamma counting; type: ADME, organism-based; conditions: in vivo, 0.5 h; in short: as §1
Stomach [4] = assay: Biodistribution in CD1 mouse stomach at 300 kBq, iv after 60 mins by gamma counting; type: ADME, organism-based; conditions: in vivo, 1 h
In short: (§3)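 Female CD-1 mice received the 18F tracer iv at 300 kBq in 0.9% NaCl containing 5% ethanol; 3–6 animals per time point (5, 30, 60, 120 min p.i.). Animals anaesthetized, blood and urine collected, killed by cervical luxation, organs dissected and weighed, counted in calibrated gamma counter. %ID/g = tissue counts / initial dose counts / tissue weight; mean with SD.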

Mus musculus [5] = assay: Biodistribution in CD1 mouse eye at 300 kBq, iv after 60 mins by gamma counting; type: ADME, organism-based; conditions: in vivo, 1 h; in short: as §1
[6] = Biodistribution in CD1 mouse urine at 300 kBq, iv after 60 mins by gamma counting; type: ADME, organism-based; conditions: in vivo, 1 h
In short: (§4)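 Female CD-1 mice received 300 kBq of the radiotracer i.v.; 3–6 animals per time point were anaesthetised at 5, 30, 60 or 120 min p.i. Blood and urine were collected, animals were killed by cervical dislocation, and organs were dissected and weighed. Activity was counted in a calibrated gamma counter and expressed as % injected dose per g wet tissue, mean with SD.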

Lung [7] = assay: Biodistribution in CD1 mouse lung at 300 kBq, iv after 30 mins by gamma counting; type: ADME, organism-based; conditions: in vivo, 0.5 h; in short: as §3
Kidney [8] = assay: Biodistribution in CD1 mouse kidney at 300 kBq, iv after 60 mins by gamma counting; type: ADME, organism-based; conditions: in vivo, 1 h; in short: as §3
Blood = assay: Biodistribution in CD1 mouse blood at 300 kBq, iv after 30 mins by gamma counting; type: ADME, organism-based; conditions: in vivo, 0.5 h; in short: as §1
Brain [9] = assay: Drug metabolism in CD1 mouse brain homogenates assessed as radiometabolites at 191 MBq, iv after 30 mins by radio-HPLC/TLC analysis; type: ADME, organism-based; conditions: in vivo, 0.5 h; in short: as §2
Spleen [10] = assay: Biodistribution in CD1 mouse spleen at 300 kBq, iv after 5 mins by gamma counting; type: ADME, organism-based; conditions: in vivo; in short: as §3
Liver [11] = assay: Biodistribution in CD1 mouse liver at 300 kBq, iv after 120 mins by gamma counting; type: ADME, organism-based; conditions: in vivo, 2 h; in short: as §3
Urinary bladder = assay: Biodistribution in CD1 mouse bladder at 300 kBq, iv after 5 mins by gamma counting; type: ADME, organism-based; conditions: in vivo; in short: as §1
Femur [12] = assay: Biodistribution in CD1 mouse flushed femur at 300 kBq, iv after 120 mins by gamma counting; type: ADME, organism-based; conditions: in vivo, 2 h; in short: as §1
Heart = assay: Biodistribution in CD1 mouse heart at 300 kBq, iv after 120 mins by gamma counting; type: ADME, organism-based; conditions: in vivo, 2 h; in short: as §3
Lung [13] = assay: Biodistribution in CD1 mouse lung at 300 kBq, iv after 60 mins by gamma counting; type: ADME, organism-based; conditions: in vivo, 1 h; in short: as §3
[14] = Biodistribution in CD1 mouse intestinal content at 300 kBq, iv after 120 mins by gamma counting; type: ADME, organism-based, Intestine; conditions: in vivo, 2 h; in short: as §3
Kidney [15] = assay: Biodistribution in CD1 mouse kidney at 300 kBq, iv after 120 mins by gamma counting; type: ADME, organism-based; conditions: in vivo, 2 h; in short: as §3
Pancreas [16] = assay: Biodistribution in CD1 mouse pancreas at 300 kBq, iv after 60 mins by gamma counting; type: ADME, organism-based; conditions: in vivo, 1 h; in short: as §3
Pancreas [17] = assay: Biodistribution in CD1 mouse pancreas at 300 kBq, iv after 5 mins by gamma counting; type: ADME, organism-based; conditions: in vivo; in short: as §3
Mus musculus [18] = assay: Biodistribution in CD1 mouse thymus at 300 kBq, iv after 30 mins by gamma counting; type: ADME, organism-based; conditions: in vivo, 0.5 h; in short: as §3
Spleen [19] = assay: Biodistribution in CD1 mouse spleen at 300 kBq, iv after 30 mins by gamma counting; type: ADME, organism-based; conditions: in vivo, 0.5 h; in short: as §3
[20] = Octanol-phosphate buffer partition coefficient, log D of the compound at pH 7.2 by shake-flask method; type: physicochemical
In short: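 Shake-flask distribution of the radioligand between n-octanol and aqueous buffer at pH 7.2, either phosphate buffer or phosphate-saline; n = 3.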

Stomach [21] = assay: Biodistribution in CD1 mouse stomach at 300 kBq, iv after 120 mins by gamma counting; type: ADME, organism-based; conditions: in vivo, 2 h; in short: as §3
Mus musculus [22] = assay: Biodistribution in CD1 mouse fat at 300 kBq, iv after 5 mins by gamma counting; type: ADME, organism-based, Adipose tissue; conditions: in vivo; in short: as §1
[23] = Biodistribution in CD1 mouse urine at 300 kBq, iv after 5 mins by gamma counting; type: ADME, organism-based; conditions: in vivo; in short: as §4
Muscle tissue = assay: Biodistribution in CD1 mouse muscle at 300 kBq, iv after 120 mins by gamma counting; type: ADME, organism-based; conditions: in vivo, 2 h; in short: as §3
Femur [24] = assay: Biodistribution in CD1 mouse flushed femur at 300 kBq, iv after 5 mins by gamma counting; type: ADME, organism-based; conditions: in vivo; in short: as §1
Mus musculus [25] = assay: Biodistribution in CD1 mouse thalmic nuclei in brain saggital section at 24 MBq, iv at 45 mins by autoradiography; type: ADME, organism-based; conditions: in vivo, 0.75 h
In short: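 Ex vivo autoradiography: female CD-1 mouse given 18F tracer iv (24 MBq), killed 45 min p.i.; brain hemispheres frozen in isopentane (−35 °C), 12 µm sagittal cryostat sections thaw-mounted, air-dried and exposed to 18F-sensitive phosphor screens. Regional uptake compared with anterior olfactory bulb as nontarget region (target-to-nontarget ratio).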

Liver [26] = assay: Biodistribution in CD1 mouse liver at 300 kBq, iv after 5 mins by gamma counting; type: ADME, organism-based; conditions: in vivo; in short: as §3
Mus musculus [27] = assay: Biodistribution in CD1 mouse eye at 300 kBq, iv after 30 mins by gamma counting; type: ADME, organism-based; conditions: in vivo, 0.5 h; in short: as §1
[28] = Chemical stability of the compound in phosphate-saline solution at pH 7.2 assessed as compound remaining after 2 hrs by radio-HPLC/TLC analysis; type: physicochemical; conditions: read-out: Stability
In short: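 Radiotracer incubated 120 min at 40 °C in 0.9% NaCl (pH 7.2), phosphate-saline (0.1 M sodium phosphate, 0.15 M NaCl, pH 7.2) or 0.01 M TRIS–HCl (pH 7.4 at 21 °C). Aliquots were taken at set times and analysed by radio-TLC on silica and by gradient radio-HPLC on RP-18 (MeCN/20 mM ammonium acetate, 254 nm), giving % unchanged tracer; n = 2.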

Femur [29] = assay: Biodistribution in CD1 mouse femur at 300 kBq, iv after 30 mins by gamma counting; type: ADME, organism-based; conditions: in vivo, 0.5 h; in short: as §1
Stomach [30] = assay: Biodistribution in CD1 mouse stomach at 300 kBq, iv after 30 mins by gamma counting; type: ADME, organism-based; conditions: in vivo, 0.5 h; in short: as §3
Cerebellum [31] = assay: Biodistribution in CD1 mouse cerebellum at 300 kBq, iv after 60 mins by gamma counting; type: ADME, organism-based; conditions: in vivo, 1 h; in short: as §1
Mus musculus [32] = assay: Biodistribution in CD1 mouse small intestine at 300 kBq, iv after 30 mins by gamma counting; type: ADME, organism-based; conditions: in vivo, 0.5 h; in short: as §3

Which results are given for `[18F]CC1OC2(CCN(Cc3ccccc3)CC2)c2ccccc21` (stereo unspecified)?
Drug uptake (Femur [1]): 1.18 % ID/g; Drug metabolism (Brain [2]): Active; Drug uptake (Cerebellum [3]): 6.27 % ID/g; Drug uptake (Stomach [4]): 1.77 % ID/g; Drug uptake (Mus musculus [5]): 0.87 % ID/g; Drug uptake [6]: 45.5 % ID/g; Drug uptake (Lung [7]): 8.3 % ID/g; Drug uptake (Kidney [8]): 6.03 % ID/g; Drug uptake (Blood): 0.35 % ID/g; Drug metabolism (Brain [9]): Active; Drug uptake (Spleen [10]): 6.23 % ID/g; Drug uptake (Liver [11]): 3.95 % ID/g; Drug uptake (Urinary bladder): 1.51 % ID/g; Drug uptake (Femur [12]): 1.29 % ID/g; Drug uptake (Heart): 3.05 % ID/g; Drug uptake (Lung [13]): 8.32 % ID/g; Drug uptake [14]: 1.96 % ID/g; Drug uptake (Kidney [15]): 5.6 % ID/g; Drug uptake (Pancreas [16]): 9.27 % ID/g; Drug uptake (Pancreas [17]): 11.22 % ID/g; Drug uptake (Mus musculus [18]): 4.83 % ID/g; Drug uptake (Spleen [19]): 8.85 % ID/g; logD [20]: 2.45; Drug uptake (Stomach [21]): 1.9 % ID/g; Drug uptake (Mus musculus [22]): 1.12 % ID/g; Drug uptake [23]: 3.99 % ID/g; Drug uptake (Muscle tissue): 1.16 % ID/g; Drug uptake (Femur [24]): 2.09 % ID/g; Drug uptake (Mus musculus [25]): Active; Drug uptake (Liver [26]): 5.31 % ID/g; Drug uptake (Mus musculus [27]): 2 % ID/g; remaining at 2 h [28]: 96.5%; Drug uptake (Femur [29]): 4.34 % ID/g; Drug uptake (Stomach [30]): 3.52 % ID/g; Drug uptake (Cerebellum [31]): 4.27 % ID/g; Drug uptake (Mus musculus [32]): 18.82 % ID/g
